According to ChEMBL document CHEMBL4680136, “Synthesis and antitumor activities investigation of a C-nucleoside analogue of ribavirin” (Eur J Med Chem, 2020):
pIC50: −log10 of the molar value. ≈ marks a conversion by molar mass, not a printed value.

Columns and labels:
[1] = Cytotoxicity against human MET5A cells assessed as effect on cell morphology at 20 ug/ml measured upto 7 days by laser scanning confocal microscopy; format: cell-based; details: 168 h, time <=7 day, dose 20 µg/ml
How it was run: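 Healthy mesothelial MeT-5A cells, treated or untreated, were followed over days 1, 3 and 7. Actin cytoskeleton was stained by immunofluorescence (green) and nuclei with DAPI. Morphology was examined by laser scanning confocal microscopy.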

[2] = Toxicity in Swiss mouse assessed as abnormal appearance at 5 to 100 mg/kg, ip observed after 24 hrs; format: organism-based; details: in vivo, dose 5-100 mg/kg
[3] = system: MDA-MB-435; test: Antiproliferative activity against human MDA-MB-435 cells assessed as reduction in cell growth incubated for 72 hrs by MTT assay; format: functional, cell-based; details: MDA-MB-435, 72 h
[4] = system: A-431; test: Antiproliferative activity against human A-431 cells assessed as reduction in cell growth at 100 uM incubated for 72 hrs by MTT assay relative to control; format: functional
[5] = system: Huh-7; test: Antiproliferative activity against human HuH-7 cells assessed as reduction in cell growth at 100 uM incubated for 72 hrs by MTT assay relative to control; format: functional
[6] = system: Caco-2; test: Antiproliferative activity against human CaCo-2 cells assessed as reduction in cell growth incubated for 72 hrs by MTT assay; format: functional, cell-based; details: Caco-2, 72 h
[7] = system: C6; test: Antiproliferative activity against rat C6 cells assessed as reduction in cell growth at 100 uM incubated for 72 hrs by MTT assay relative to control; format: functional
[8] = system: C6; test: Antiproliferative activity against rat C6 cells assessed as reduction in cell growth incubated for 72 hrs by MTT assay; format: functional, cell-based; details: C6, 72 h
[9] = Toxicity in Swiss mouse assessed as effect on behaviour at 5 to 100 mg/kg, ip observed after 7 days; format: organism-based; details: in vivo, 168 h, dose 5-100 mg/kg, time 7 day
How it was run: (§1)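 Male 6-week-old Swiss mice were acclimatized 5-7 days and randomised into seven groups of 3. Six groups got a single i.p. injection at 5, 10, 25, 50, 75 or 100 mg/kg; controls were uninjected. Mice were monitored over the first 24 h, then daily for 7 days, recording mortality and behaviour.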

[10] = Toxicity in Swiss mouse assessed as death rate at 5 to 100 mg/kg, ip observed after 7 days; format: organism-based; details: in vivo, dose 5-100 mg/kg, time 7 day, read-out: Activity
How it was run: (§2)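 Male 6-week-old Swiss mice, acclimatized 5-7 days, randomized into seven groups of 3. Single intraperitoneal injection at 5, 10, 25, 50, 75 or 100 mg/kg; controls housed alike without injection. Mice were monitored over the first 24 h, then daily for 7 days, recording mortality and behaviour.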

[11] = system: MDA-MB-231; test: Antiproliferative activity against human MDA-MB-231 cells assessed as reduction in cell growth incubated for 72 hrs by MTT assay; format: functional, cell-based; details: MDA-MB-231, 72 h
[12] = system: B16-F10; test: Antiproliferative activity against mouse B16-F10 cells assessed as reduction in cell growth incubated for 72 hrs by MTT assay; format: functional, cell-based; details: B16-F10, 72 h
[13] = system: SNB-75; test: Antiproliferative activity against human SNB-75 cells assessed as reduction in cell growth incubated for 72 hrs by MTT assay; format: functional, cell-based; details: SNB-75, 72 h
[14] = system: A-431; test: Antiproliferative activity against human A-431 cells assessed as reduction in cell growth incubated for 72 hrs by MTT assay; format: functional, cell-based; details: A-431, 72 h
[15] = system: Caco-2; test: Antiproliferative activity against human CaCo-2 cells assessed as reduction in cell growth at 100 uM incubated for 72 hrs by MTT assay relative to control; format: functional
[16] = system: Huh-7; test: Antiproliferative activity against human HuH-7 cells assessed as reduction in cell growth incubated for 72 hrs by MTT assay; format: functional, cell-based; details: Huh-7, 72 h
[17] = system: SNB-75; test: Antiproliferative activity against human SNB-75 cells assessed as reduction in cell growth at 100 uM incubated for 72 hrs by MTT assay relative to control; format: functional
[18] = system: B16-F10; test: Antiproliferative activity against mouse B16-F10 cells assessed as reduction in cell growth at 100 uM incubated for 72 hrs by MTT assay relative to control; format: functional
[19] = system: MDA-MB-435; test: Antiproliferative activity against human MDA-MB-435 cells assessed as reduction in cell growth at 100 uM incubated for 72 hrs by MTT assay relative to control; format: functional
[20] = Toxicity in Swiss mouse assessed as effect on body weight at 5 to 100 mg/kg, ip observed after 7 days; format: organism-based; details: in vivo, 168 h, dose 5-100 mg/kg, time 7 day
[21] = system: IGROV-1; test: Antiproliferative activity against human IGROV-1 cells assessed as reduction in cell growth incubated for 7 days by trypan blue exclusion assay; format: functional, cell-based; details: IGROV-1, 168 h
How it was run: (§3)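 Ovarian lines grown in RPMI-1640 glutaMAX with 10% FBS, 5% CO2, 37°C. Cells seeded at 20 000 cells/well in 24-well plates and exposed to 0, 1, 10, 20, 30 or 50 μg/mL for 7 days. Viable cells were counted daily by trypan blue exclusion. At least three independent experiments in triplicate; mean ± standard deviation.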

[22] = system: MDA-MB-231; test: Antiproliferative activity against human MDA-MB-231 cells assessed as reduction in cell growth at 100 uM incubated for 72 hrs by MTT assay relative to control; format: functional
[23] = Cytotoxicity against human MET5A cells assessed as effect on cell morphology at 50 ug/ml measured upto 7 days by laser scanning confocal microscopy; format: cell-based; details: 168 h, time <=7 day, dose 50 µg/ml
How it was run: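 MeT-5A mesothelial cells, untreated or treated up to 50 μg/mL, were stained for actin cytoskeleton by immunofluorescence with DAPI-counterstained nuclei. Morphology was examined by laser scanning confocal microscopy on days 1, 3 and 7.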

[24] = system: SK-OV-3; test: Antiproliferative activity against human SK-OV-3 cells assessed as reduction in cell growth incubated for 4 days by trypan blue exclusion assay; format: functional, cell-based; details: SK-OV-3, 96 h; how it was run: as §3
[25] = system: DU-145; test: Antiproliferative activity against human DU-145 cells assessed as reduction in cell growth incubated for 72 hrs by MTT assay; format: functional, cell-based; details: DU-145, 72 h
[26] = system: IGROV-1; test: Antiproliferative activity against human IGROV-1 cells assessed as reduction in cell growth incubated for 3 days by trypan blue exclusion assay; format: functional, cell-based; details: IGROV-1, 72 h; how it was run: as §3
[27] = system: DU-145; test: Antiproliferative activity against human DU-145 cells assessed as reduction in cell growth at 100 uM incubated for 72 hrs by MTT assay relative to control; format: functional
[28] = Toxicity in Swiss mouse assessed as death rate at 5 to 100 mg/kg, ip observed after 24 hrs; format: organism-based; details: in vivo, dose 5-100 mg/kg, read-out: Activity; how it was run: as §2
[29] = Toxicity in Swiss mouse assessed as systemic signs at 5 to 100 mg/kg, ip observed after 7 days; format: organism-based; details: in vivo, 168 h, dose 5-100 mg/kg, time 7 day
[30] = system: SK-OV-3; test: Antiproliferative activity against human SK-OV-3 cells assessed as reduction in cell growth incubated for 7 days by trypan blue exclusion assay; format: functional, cell-based; details: SK-OV-3, 168 h; how it was run: as §3
[31] = Toxicity in Swiss mouse assessed as abnormal behavior at 5 to 100 mg/kg, ip observed after 24 hrs; format: organism-based; details: in vivo, dose 5-100 mg/kg; how it was run: as §1
[32] = system: SK-OV-3; test: Antiproliferative activity against human SK-OV-3 cells assessed as reduction in cell growth incubated for 3 days by trypan blue exclusion assay; format: functional, cell-based; details: SK-OV-3, 72 h; how it was run: as §3
[33] = Toxicity in Swiss mouse assessed as effect on food consumption at 5 to 100 mg/kg, ip observed after 7 days; format: organism-based; details: in vivo, 168 h, dose 5-100 mg/kg, time 7 day
[34] = system: IGROV-1; test: Antiproliferative activity against human IGROV-1 cells assessed as reduction in cell growth incubated for 4 days by trypan blue exclusion assay; format: functional, cell-based; details: IGROV-1, 96 h; how it was run: as §3

Row | Compound | Activity [1] | pIC50 [3] | inhibition at 100 µM [4] [%] | inhibition at 100 µM [5] [%] | pIC50 [6] | inhibition at 100 µM [7] [%] | pIC50 [8] | pIC50 [11] | pIC50 [12] | pIC50 [13] | pIC50 [14] | inhibition at 100 µM [15] [%] | pIC50 [16] | inhibition at 100 µM [17] [%] | inhibition at 100 µM [18] [%] | inhibition at 100 µM [19] [%] | IC50 [21] [µg/mL] | inhibition at 100 µM [22] [%] | IC50 [24] [µg/mL] | pIC50 [25] | further results
1 | NC(=O)c1n[nH]nc1[C@@H]1O[C@H](CO)[C@@H](O)[C@H]1O | Non-Toxic | 5.72 | 80 | 60 | 5.09 | 85 | 5.67 | 5.02 | 5.82 | 5.03 | 6.24 | 90 | 4.65 | 70 | 80 | 80 | 23.8 (≈ 97.5 µM) | 80 | 25.5 (≈ 104 µM) | 5.67 | Activity [2]: Non-Toxic; Activity [9]: Non-Toxic; mortality at 168 h [10]: 0%; Activity [20]: Non-Toxic; Activity [23]: Non-Toxic; IC50 [26]: 23 µg/mL (≈ 94.2 µM); inhibition at 100 µM [27]: 85%; mortality at 24 h [28]: 0%; Activity [29]: Non-Toxic; IC50 [30]: 19 µg/mL (≈ 77.8 µM); Activity [31]: Non-Toxic; IC50 [32]: 24.5 µg/mL (≈ 100 µM); Activity [33]: Non-Toxic; IC50 [34]: 22.8 µg/mL (≈ 93.4 µM)
2 | NC(=O)c1ncn([C@@H]2O[C@H](CO)[C@@H](O)[C@H]2O)n1 [RIBAVIRIN] | Non-Toxic | 4.42 | 70 | 60 | 4.46 | 75 | 4.87 | < 4.00 | 5.46 | 4.73 | 5.50 | 60 | 4.27 | 70 | 80 | 50 | 16 (≈ 65.5 µM) | 40 | 10 (≈ 40.9 µM) | < 4.00 | IC50 [26]: 25 µg/mL (≈ 102 µM); inhibition at 100 µM [27]: 50%; IC50 [30]: 10 µg/mL (≈ 40.9 µM); IC50 [32]: 9 µg/mL (≈ 36.9 µM); IC50 [34]: 21 µg/mL (≈ 86 µM)
